Assay outcomes as filed in PubChem BioAssay.
Most compounds without a hit are left out; they make up all but 9.4% or so of the library.
CSC inhib: cancer stem cell inhibition; cancer stem cell-like cells viability, luminescence; inhibition, % at 7.5 µM; 1.1% of 300,000 active; in the data active means inhibition above about 75%; tested in HMLE shEcad cells
SKKanGAS inh: SKKanGAS growth inhibition | S. pyogenes SKKanGAS, kanamycin growth, BacTiter-Glo, 6 h | inhibition, % at 7.5 µM | 1.3% of 300,000 active | AID 1662;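 active means mean replicate score, as percent of positive control median, at least 50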;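 further: strain carries kanamycin resistance gene driven by streptokinase promoter and grows in 40 µg/ml kanamycin; loss of luminescence reflects streptokinase promoter inhibition or plain growth inhibition; 0% = median of DMSO wells and 100% = positive control at its reference dose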
Beta apoptosis: beta cell apoptosis inhibition; AID 435005; protection from apoptosis, % (concentration not given with the values); 0.8% of 300,000 active; INS-1E cytokine-induced death, ATP luminescence, 48 h; percent of positive-control rescue, neutral wells zero;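 active means Every replicate reaches about 75%, or at least half do and their mean reaches it too, limit read from the data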;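 further: 0% = cytokine-treated negative control wells and 100% = positive control rescue; higher means more ATP so stronger rescue from cytokine killing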
T cruzi inh: T. cruzi replication inhibition | 1.4% of 300,000 active | inhibition, % (no concentration beside the values) | T. cruzi beta-gal in NIH3T3, luminescence, 90 h | AID 1885;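 active means mean inhibition across valid replicates above about 55%, limit read from the data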;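 further: signal also drops with host cell toxicity which is not excluded here; 0% = plate median of DMSO wells and 100% = zero luminescence signal; higher percent means less beta-gal luminescence so fewer parasites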
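Assay system: NIH/3T3 fibroblasts plus reporter T. cruzi. Amount: NIH/3T3 cells, 5,000 per well. Buffer or medium: DMEM, 2% fetal bovine serum. Doses: compound pinned at 50 nL/well, DMSO. Schedule: ≥90 h infection period, 3 h prior cell attachment. Signal: luminescent β-galactosidase signal after 60 min lysis. Read-out: parasite load inhibition, %.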
Mdm2-MdmX inh: human Mdm2/MdmX binding inhibition; AID 485346; 3% of 330,000 active; O15151+Q00987; SaOS-2 split-luciferase Mdm2/MdmX complementation, luminescence; inhibition, % at 8 µM;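 active means inhibition of at least 50% at 8 µM in the primary screen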
Target sequence (O15151 whole entry, looked up): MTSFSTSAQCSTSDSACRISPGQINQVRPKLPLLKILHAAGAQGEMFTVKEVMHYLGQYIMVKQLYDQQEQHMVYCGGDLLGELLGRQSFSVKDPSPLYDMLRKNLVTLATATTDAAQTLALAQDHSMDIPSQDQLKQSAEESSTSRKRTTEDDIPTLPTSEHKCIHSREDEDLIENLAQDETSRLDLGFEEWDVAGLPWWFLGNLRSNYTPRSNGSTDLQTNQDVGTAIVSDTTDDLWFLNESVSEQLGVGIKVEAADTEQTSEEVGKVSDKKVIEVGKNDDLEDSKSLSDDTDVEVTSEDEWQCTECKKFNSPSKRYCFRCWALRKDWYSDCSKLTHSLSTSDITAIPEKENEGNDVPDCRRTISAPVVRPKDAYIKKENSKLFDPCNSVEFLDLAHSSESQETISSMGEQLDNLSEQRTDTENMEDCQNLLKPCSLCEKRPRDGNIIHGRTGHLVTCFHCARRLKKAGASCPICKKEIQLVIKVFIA
Target sequence (Q00987 whole entry, looked up): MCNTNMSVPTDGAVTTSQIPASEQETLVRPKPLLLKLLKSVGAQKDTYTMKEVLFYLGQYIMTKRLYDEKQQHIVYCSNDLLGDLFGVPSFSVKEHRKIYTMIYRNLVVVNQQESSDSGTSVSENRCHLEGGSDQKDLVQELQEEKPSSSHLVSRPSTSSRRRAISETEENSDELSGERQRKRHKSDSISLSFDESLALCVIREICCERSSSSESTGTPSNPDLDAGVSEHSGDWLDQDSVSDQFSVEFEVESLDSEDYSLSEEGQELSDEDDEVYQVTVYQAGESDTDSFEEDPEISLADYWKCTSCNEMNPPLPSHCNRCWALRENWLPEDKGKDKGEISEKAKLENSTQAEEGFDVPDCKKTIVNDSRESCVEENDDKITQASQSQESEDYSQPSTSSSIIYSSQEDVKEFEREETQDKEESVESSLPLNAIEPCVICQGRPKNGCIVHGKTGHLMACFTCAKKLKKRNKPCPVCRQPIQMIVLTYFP
Lmaj promast: reduces viability of Leishmania major promastigotes; resazurin fluorescence viability; inhibition, % at 10 µM; 9% of 200,000 active; in the data active means inhibition above about 50%;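 further: promastigotes grown with compound for 44 hours at 28 °C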
* marks the source's active call; other numbers are inactive results; · = not tested or not shown.

SMILES | CSC inhib | SKKanGAS inh | Beta apoptosis | T cruzi inh | Mdm2-MdmX inh | Lmaj promast
Cc1c(CC(=O)N[C@@H](C)C(=O)O)c(=O)oc2cc3oc4c(c3cc12)CCCC4 | -13 | 3 | -8 | -7 | -11 | ·
COC(=O)C(Cc1c[nH]c2ccccc12)NC(=O)C1CC1 (stereo not given) | 9 | -20 | -4 | -17 | 9 | ·
O=C(CCl)Nc1ccc(N2CCCCCC2)cc1 | 18 | -3 | 8 | 9 | 34 | 99*
Fc1ccc(-c2nnn3c2nc(NCc2ccccc2)c2ccccc23)cc1 | -14 | 0 | 1 | -8 | -18 | ·
COc1ccc(/C=C/c2nc3ccccc3n2Cc2ccccc2OC)cc1 | 43 | 25 | 22 | 56* | -40 | 65*
COCCOC(=O)c1[nH]c2c(c1C)C(=O)CC(c1cc(OC)c(OC)c(OC)c1)C2 (stereo not given) | -1 | 2 | 5 | 3 | 32 | ·
O=C(Nc1nc2ccccc2s1)c1ccc(Cl)s1 | 10 | 3 | · | -5 | -228 | 14
Cc1ccc(C(=O)N2CC(C)OC(C)C2)cc1S(=O)(=O)N1CCCCC1 (stereo not given) | -15 | · | -3 | · | 12 | ·
COc1ccc(S(=O)(=O)N2CCC(N3CCN(Cc4ccccc4)CC3)CC2)cc1 | 19 | 5 | · | 20 | 1 | 87*
CN(C1CCCC1)C1CCN(C(=O)CNC(=O)/C=C/c2ccc(F)cc2)CC1 | · | -3 | · | 12 | 25 | 4
Cc1ccc(-n2cnc(N)c2C(=O)c2cccc([N+](=O)[O-])c2)cc1 | -9 | 5 | -8 | 1 | 21 | ·
CCc1ccc(N2C(=O)CC(N3CCN(Cc4ccc5c(c4)OCO5)CC3)C2=O)cc1 (stereo not given) | -10 | -5 | 1 | 40 | 10 | -1
Cc1cccc(NC(=S)N(CCN(C)C)Cc2cc3cccc(C)c3[nH]c2=O)c1 | -8 | 7 | 1 | -15 | 4 | 95*
O=C(CSc1cccc[n+]1[O-])c1cc(Cl)ccc1Cl | -1 | 28 | 12 | 53 | 2 | 99*
Cc1cc(C)cc(NC(=O)CSc2ccc(-c3ccco3)nn2)c1 | 18 | -1 | -5 | 1 | 11 | 51*
NS(=O)(=O)c1cccc(NC(=O)CN2CCN(Cc3ccc4c(c3)OCO4)CC2)c1 | -9 | 0 | 1 | -2 | 9 | 53*
O=C(NCCCN1CCOCC1)c1ccc(Br)cc1 | 11 | -10 | · | -2 | -23 | 52*
COc1cccc(C(=O)NCC2(c3ccccc3)CCCC2)c1 | 4 | -14 | 5 | -15 | 13 | 15
CN(Cc1ccccc1)C(=O)Cn1c(=O)oc2cc(S(=O)(=O)N3CCCC3)ccc21 | 8 | 0 | -1 | -1 | 12 | 100*
COc1cc(NC(=O)CSc2ncnc3sc4c(c23)CCCC4)c(C(=O)O)cc1OC | -11 | 55* | -7 | -10 | -4 | ·
O=C(N/N=C/c1ccc([N+](=O)[O-])o1)c1ccncc1 | -5 | 10 | -24 | 22 | 18 | ·
Cn1cccc1-c1cc(C(=O)N/N=C/c2cccc(O)c2)[nH]n1 | -8 | -27 | 13 | -8 | -31 | 1
CSc1nc(SCC(=O)O)c2sc3nc(-c4ccccc4)c4c(c3c2n1)CCC4 | · | 68* | · | 30 | · | ·
Cc1nc2ccc3nc(NC(=O)C4COc5ccccc5O4)sc3c2s1 (stereo not given) | -1 | 20 | -1 | 1 | 3 | 11
COc1cc(NC(=O)c2c(-c3ccccc3Cl)noc2C)c2ncccc2c1 | 46 | 3 | 15 | 28 | 24 | ·
CCOC(=O)c1ccc(N/N=C/c2cc(Br)cc([N+](=O)[O-])c2O)cc1 | -2 | -3 | 32 | 19 | 9 | -2
COC(=O)[C@@H]1C[C@@H](c2ccccc2)[C@H](C)C1(C)C | · | · | -4 | · | 7 | ·
COc1ccc(S(=O)(=O)NCc2cccnc2)cc1NC(=O)c1ccccc1 | 7 | -12 | -2 | 16 | 6 | ·
Cc1ccc(C2=N/C(=C\c3cccnc3)C(=O)O2)cc1 | -21 | -1 | -1 | -11 | -2 | 66*
